Assay outcomes (PubChem)
TRPC6 inhibitor: inhibitors of mouse TRPC6 channel | HEK293-TRPC6, membrane potential dye, ACh-evoked depolarization; hits give low values | AID 2553 | Q61143 | B-score at 10 µM | 310,000 compounds, 1.1% hits;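 active = B-score under library mean minus 3 SD, initial fluorescence not abnormally high, positive integrated signal ratio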;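 also: B-score derived from integrated fluorescence ratio over the kinetic read; more negative B-score means stronger inhibition of depolarization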
TRPC4 potent: allosteric potentiators of mouse TRPC4 channel; B-score at 10 µM; 310,000 compounds, 0.42% hits; HEK293 TRPC4beta/mu-opioid, DAMGO EC20, Fluo-4 Ca2+ flux; hits give high values; Q9QUQ5; AID 2227;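 active = B-score of calcium response area above 5 SD of library B-scores, with initial fluorescence ratio within 5 SD of library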
Target sequence (Q9QUQ5 whole entry, looked up): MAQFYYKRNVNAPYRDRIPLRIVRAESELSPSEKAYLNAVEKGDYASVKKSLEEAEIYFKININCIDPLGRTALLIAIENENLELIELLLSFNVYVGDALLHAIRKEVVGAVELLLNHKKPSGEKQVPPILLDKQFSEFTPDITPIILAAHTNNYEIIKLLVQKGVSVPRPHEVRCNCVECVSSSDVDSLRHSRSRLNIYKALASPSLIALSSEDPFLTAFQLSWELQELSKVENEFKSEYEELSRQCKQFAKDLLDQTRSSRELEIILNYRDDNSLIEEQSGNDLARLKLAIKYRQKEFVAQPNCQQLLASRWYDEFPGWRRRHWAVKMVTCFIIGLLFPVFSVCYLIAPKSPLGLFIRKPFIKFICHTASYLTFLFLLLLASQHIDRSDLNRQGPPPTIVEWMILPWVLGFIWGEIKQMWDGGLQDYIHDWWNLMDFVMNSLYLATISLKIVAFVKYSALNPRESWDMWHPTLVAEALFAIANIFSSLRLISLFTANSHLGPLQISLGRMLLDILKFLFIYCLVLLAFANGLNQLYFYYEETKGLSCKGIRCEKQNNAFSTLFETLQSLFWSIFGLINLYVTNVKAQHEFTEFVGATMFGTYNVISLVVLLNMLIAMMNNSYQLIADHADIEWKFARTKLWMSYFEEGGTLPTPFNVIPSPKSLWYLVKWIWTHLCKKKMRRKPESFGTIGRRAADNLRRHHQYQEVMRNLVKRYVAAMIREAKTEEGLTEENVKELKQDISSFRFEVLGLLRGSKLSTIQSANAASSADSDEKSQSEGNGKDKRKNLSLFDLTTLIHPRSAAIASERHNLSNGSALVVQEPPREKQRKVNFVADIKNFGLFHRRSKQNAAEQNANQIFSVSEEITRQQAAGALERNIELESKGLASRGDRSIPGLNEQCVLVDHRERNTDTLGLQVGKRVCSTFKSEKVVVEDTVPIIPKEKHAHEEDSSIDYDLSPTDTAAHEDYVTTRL
TRPC4 act: TRPC4 (mouse) channel activation; Q9QUQ5; HEK293 TRPC4beta/mu-opioid, Fluo4 calcium fluorescence; hits give high values; B-score at 10 µM; 310,000 compounds, 0.49% hits;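 active = B-score above 5 SD of library B-scores, and initial fluorescence ratio not above library mean plus 5 SD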;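 also: positive B-score marks a calcium rise read as TRPC4 activation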
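Test system: HEK293 cells stably co-expressing mouse TRPC4beta and mu-opioid receptor | Schedule: Fluo4 dye loading 45 min at room temperature, 110 s recording | Measured by: Kinetic Fluo4 calcium fluorescence, 5 s baseline at 1 Hz | Evaluation: B score of integrated ratio | Controls: Buffer (low) and maximal DAMGO (high)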
TRPC4 block: blocks the mouse TRPC4 cation channel; HEK293 TRPC4beta/mu-opioid, DAMGO-evoked Fluo4 calcium flux; hits give low values; B-score at 10 µM; 300,000 compounds, 0.39% hits;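 active = B-score over 3 SD under the library average, no early fluorescence shift, positive overall ratio signal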
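System: stable TRPC4beta/mu-opioid receptor HEK293 cells; Dosing: single-point compound dosing; Measured by: Fluo4 Ca2+ flux fluorescence; Read-out basis: per-well B score of integrated baseline-normalized Fluo4 ratio.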
TRPC6 activator: mouse TRPC6 channel activation; HEK293-TRPC6 membrane potential dye fluorescence; hits give high values; 310,000 compounds, 0.13% hits; B-score at 10 µM;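 active = B-score of the integrated fluorescence ratio above library mean plus 3 SD, and starting fluorescence ratio within library mean plus 5 SD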;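 also: higher score means more depolarization so channel activation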
TRPC4 spec 2: second check of whether TRPC6 inhibitors also affect mouse TRPC4. shares compounds with TRPC6 inhibitor. HEK293 TRPC4/MOR, membrane potential dye fluorescence; channel activated by saturating DAMGO dose. inhibition, % at 10 µM. 920 compounds, 42% hits;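 active = compounds whose fluorescence signal differed from control wells by over 3 SD, either direction, in both duplicate plates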
TRPC4 spec: mouse TRPC4 off-target activity of TRPC6 inhibitors; activity change, negative = inhibition, % at 10 µM; HEK293 TRPC4/mu-opioid, membrane potential fluorescence; shares compounds with TRPC6 inhibitor; 920 compounds, 61% hits;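 active = rise or fall in signal beyond 3 SD of buffer-only wells in both replicate plates, either sign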;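 also: integrated kinetic ratio of fluorescence range over baseline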
HEK293 MPD ctr 2-1: parental HEK293 nonspecific activity of TRPC6 inhibitors, second screen | shares compounds with TRPC6 inhibitor | parental HEK293 membrane potential dye fluorescence; maximal acetylcholine challenge after compound addition | 920 compounds, 31% hits | signal change vs control, % at 10 µM;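 active = membrane potential signal moving either way by over 3 SD of the maximum-effect control, in both duplicate plates, meaning non-specific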
HEK293 MPD ctr-1: parental HEK293 nonspecific activity of TRPC6 inhibitors; shares compounds with TRPC6 inhibitor; parental HEK293 membrane potential dye fluorescence; membrane potential signal change, % at 10 µM; 920 compounds, 60% hits;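 active = membrane potential signal shifting up or down by more than 3 SD of buffer-only wells, on both duplicate plates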
HEK293 MPD ctr-2: counter-screen for TRPC6 modulators: effect in parental HEK293 cells | membrane potential signal change, % at 10 µM | shares compounds with TRPC6 inhibitor | membrane potential dye fluorescence | AID 488924 | 2,400 compounds, 51% hits;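 active = membrane potential signal moves up or down beyond 5 SD from buffer-only wells, on both duplicate plates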
HEK293 MPD ctr 2-2: second counter-screen for TRPC6 modulators: effect in parental HEK293 cells; inhibition, % at 10 µM; membrane potential dye fluorescence; after compound, maximal acetylcholine stimulation; 2,400 compounds, 14% hits; shares compounds with TRPC6 inhibitor; AID 488926;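 active = membrane potential signal drops by more than 5 SD from the mean control signal, in both duplicate plates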
TRPC4 ctr mod: mouse TRPC4 off-target activity of TRPC6 modulators; shares compounds with TRPC6 inhibitor; HEK293 TRPC4/mu-opioid, membrane potential fluorescence; percent change from control (negative = decrease, positive = increase), % at 10 µM; 2,400 compounds, 69% hits;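 active = membrane potential signal moved up or down beyond 5 SD of buffer control wells, in both duplicate plates, actives on both sides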
TRPC4 ctr inh 2: mouse TRPC4 off-target activity of TRPC6 modulators, second screen; shares compounds with TRPC6 inhibitor; HEK293 TRPC4/mu-opioid, membrane potential dye fluorescence; stimulated with maximal-effect DAMGO; inhibition, % at 10 µM; 2,400 compounds, 55% hits;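 active = drop in membrane potential signal beyond 5 SD of the control wells in both duplicate plates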;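 also: TRPC4 counter screen for TRPC6 hits run under conditions tuned for TRPC6 not TRPC4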
TRPC6 inh conf: mouse TRPC6 inhibitor confirmation; shares compounds with TRPC6 inhibitor; HEK293-TRPC6, membrane potential dye, ACh-evoked depolarization; 3,300 compounds, 43% hits; AID 488960; inhibition, % at 10 µM;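 active = fluorescence ratio falls more than 5 SD below the full-stimulation control mean, in both duplicate runs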;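 also: integrated fluorescence ratio of peak minus minimum over baseline after agonist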
TRPC6 act confirm: confirmation of mouse TRPC6 activators. shares compounds with TRPC6 inhibitor. HEK293-TRPC6 membrane potential dye fluorescence, FDSS. activation, % at 10 µM. 2,800 compounds, 11% hits;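 active = ratio signal rise beyond 5 SD above unstimulated control wells' mean, seen in both duplicate runs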
Large screens that a line does not name were inactive (follow-up assays come after a bar, where shown). A selection: hits, their analogues and other compounds. The true share with any hit is near 2.3%.

Cn1c(C(=O)NCCN2CCOCC2)cc2c(=O)n(C)c3ccccc3c21	none
O=C1CC(NS(=O)(=O)c2ccccc2F)CN1c1ccc2c(c1)OCCO2 (stereo not given)	none
COCCNc1c2c(nc3ccccc13)CCC2	TRPC6 inhibitor -5.2, TRPC4 block -6 | HEK293 MPD ctr-2 -144% | HEK293 MPD ctr 2-2 inactive | TRPC4 ctr mod -26% | TRPC4 ctr inh 2 52% | TRPC6 inh conf 46% | TRPC6 act confirm inactive
COc1ccc(-n2cc(CN(C)CCO)c(-c3cccc(F)c3)n2)cc1	none
CCN(CC)CCNc1c2c(c(C#N)c3nc4ccccc4n13)CCCC2	TRPC6 inhibitor -5.1 | HEK293 MPD ctr-2 inactive | HEK293 MPD ctr 2-2 inactive | TRPC4 ctr mod -18% | TRPC4 ctr inh 2 36% | TRPC6 inh conf 42% | TRPC6 act confirm inactive
O=C(c1cccc(S(=O)(=O)N2CCCC2)c1)N1CCN(c2ccccc2)CC1	none (no result: TRPC4 block)
CCN(C(=O)c1ccc2c(=O)n3c(nc2c1)CCCCC3)c1ccccc1C	none
Cc1noc2ncnc(Sc3ccc(Br)cc3)c12	none
O=C(O)c1cc(NN=C2c3ccccc3-c3ccccc32)ccc1Cl	TRPC6 inhibitor -5.41, TRPC4 block -8 | HEK293 MPD ctr-2 inactive | HEK293 MPD ctr 2-2 inactive | TRPC4 ctr mod -11.5% | TRPC4 ctr inh 2 59.0% | TRPC6 inh conf 61.0%
Cc1c(OCC(=O)NCCN2CCOCC2)ccc2c3c(c(=O)oc12)CCC3	TRPC6 inhibitor -5.2 | HEK293 MPD ctr-2 inactive | HEK293 MPD ctr 2-2 inactive | TRPC4 ctr mod -14% | TRPC4 ctr inh 2 inactive | TRPC6 inh conf inactive | TRPC6 act confirm inactive
CN(C)C=Nc1ncc2c3ccccc3n(CCN(C)C)c2c1C#N	TRPC6 inhibitor -7 | TRPC4 spec 2 54% | TRPC4 spec -16% | HEK293 MPD ctr 2-1 inactive | HEK293 MPD ctr-1 -232% | TRPC6 inh conf inactive | TRPC6 act confirm inactive
CCOc1cc(N2CCOCC2)c(OCC)cc1NC(=O)c1ccccc1C	none
